In PMC7826402 (Proceedings of the National Academy of Sciences of the …, 2021):

What was measured:
[1] = test system: CXCR4-mediated HIV-1 infection; test: CXCR4-tropic HIV-1 NL4-3 infection of GHOST-CXCR4 cells; type: cell-based, HIV-1 in human osteosarcoma (GHOST) cells; details: GHOST-CXCR4, HIV-1 NL4-3; three experiments
CXCR4 [2] = details: cited from earlier work
GPR15 [3] = test: Calcium release in GPR15-expressing CHO cells; type: cell-based; details: CHO cells with human GPR15 and Gα16; aequorin; quadruplicate
[4] = test system: GPR15-mediated SIVmac239 infection; test: Inhibition of GPR15-mediated SIVmac239 infection of GHOST-GPR15 cells; type: cell-based, SIVmac239 in human osteosarcoma (GHOST) cells
How it was run: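 GHOST-GPR15 cells were seeded, cultured overnight and treated with test peptide for 2 h at 37 °C. They were then infected with SIVmac239 carrying Firefly luciferase in place of nef. Three days post-infection, cells were lysed and luciferase activity (RLU) was measured. Runs were at least in triplicate (mean ± SEM), and IC₅₀ was derived from increasing peptide concentrations.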

CXCR4 [5] = test: CXCR4 surface expression on PBMCs; type: cell-based, human; details: 10 µM, 1 h at 37°C; FACS; n = 3 donors
GPR15 [6] = test: GPR15 surface expression on PBMCs; type: cell-based, human; details: 10 µM, 1 h at 37°C; FACS; n = 3 donors
GPR15 [7] = test: GPR15 cell surface down-modulation in GHOST-GPR15 and CEM-M7 cells; type: cell-based, human
CCR5 = details: cited from earlier work

c1cc(CN2CCCNCCNCCCNCC2)ccc1CN1CCCNCCNCCCNCC1 [AMD3100, reference compound]
inhibition of CXCR4-mediated HIV-1 infection [1]: in contrast to the small molecule inhibitor AMD3100, neither CysC95-146 nor GPR15L inhibited
antagonism of chemokine signaling via CXCR4 (CXCR4 [2]): antagonize chemokine signaling via these GPCRs

CXCL-12/SDF-1: chemokine ligand of CXCR4
inhibition of CXCR4-mediated HIV-1 infection by chemokine ligand (CXCR4 [2]): inhibit CCR5- or CXCR4-mediated HIV-1 infection, respectively

GPR15L: agonistic chemokine ligand of GPR15 (KRRPAKAWSGRRTRLCCHRVPSPNSTNLKGHHVRLCKPCKLEPEPRLWVVPGALPQV; UniProt Q6UWK7 25-81, looked up)
calcium release (GPR15 signaling) (GPR15 [3]): GPR15 signaling was confirmed
inhibition of CXCR4-mediated HIV-1 infection [1]: neither CysC95-146 nor GPR15L inhibited CXCR4-mediated HIV-1 infection
effect of GPR15L on antiviral activity of CysC95-146 ([4]; GHOST-GPR15 treated with CysC95-146 in presence or absence of GPR15L, SIVmac239 luciferase reporter): did not enhance the antiviral activity of CysC95-146
inhibitory effect on HIV and SIV entry ([4]; overall statement (Discussion)): little if any inhibitory effect on HIV and SIV entry
CXCR4 surface expression on PBMCs (CXCR4 [5]): induced significant down-modulation of CXCR4
reduction of GPR15 cell surface expression on PBMCs (GPR15 [6]): ~40%
GPR15 cell surface expression (GPR15 [7]; GHOST-GPR15 and CEM-M7 cells, 30 min at 37°C or 4°C, flow cytometry): induced down-regulation of GPR15 from the surface of GHOST-GPR15 and CEM-M7 cells
GPR15 receptor internalization on ice (GPR15 [7]; cells kept on ice (4°C)): strongly reduced

Maraviroc [reference compound]
antagonism of chemokine signaling via CCR5 (CCR5): antagonize chemokine signaling via these GPCRs

B1: CCL5/RANTES: chemokine ligand of CCR5 (protein, UniProt P13501 24-91, looked up)
C-C motif chemokine 5: SPYSSDTTPCCFAYIARPLPRAHIKEYFYTSGKCSNPAVVFVTRKNRQVCANPEKKWVREYINSLEMS
inhibition of CCR5-mediated HIV-1 infection by chemokine ligand (CCR5): inhibit CCR5- or CXCR4-mediated HIV-1 infection, respectively

B2: cystatin C: small (13 kDa) basic protein; human Cystatin C protein (purified, from human urine) (protein, UniProt P01034 27-146, looked up)
Cystatin-C: SSPGKPPRLVGGPMDASVEEEGVRRALDFAVGEYNKASNDMYHSRALQVVRARKQIVAGVNYFLDVELGRTTCTKTQPNLDNCPFHDQPHLKRKAFCSFQIYAVPWQGTMTLSKSTCQDA
inhibition of GPR15-mediated SIVmac239 infection (in words) ([4]; GHOST-GPR15 cells, SIVmac239 F-Luc, peptide preincubation 1 – 2 h 37 °C, 3 dpi): little inhibitory effect
